# ChEMBL document CHEMBL2086320, “New synthetic inhibitors of fatty acid synthase with anticancer activity” (J Med Chem, 2012)
# Activity calls are given as the source filed them. The rule behind the calls is not given here.
# Legend:
# [1] = test system: HepG2; assay: Cytotoxicity against human HepG2 cells; format: functional, cell-based
# How it was run: (§1)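 MTT colorimetric assay: cells seeded at 5 or 7 x 10³ cells/well, attached overnight, then given fresh medium with a range of compound concentrations for 48 h at 37 °C, 5% CO2. MTT added for 3 h, formazan dissolved in DMSO, absorbance read at 570 or 540 nm. IC50 as mean±SEM from at least two independent experiments in duplicate or triplicate.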
# [2] = test system: Mus musculus; assay: Toxicity against C57BL/6J mouse assessed as weight loss at 30 to 75 mg/kg, ip administered as single dose measured after 24 hrs; format: organism-based; design: dose 30-75 mg/kg, route intraperitoneal; settings: in vivo
# How it was run: (§2)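 Male C57BL/6J mice, 12 weeks, 23-25 g, acclimatized one week on standard chow, 12 h/12 h light/dark, 22 °C; 4 per group. Fasted 12 h during dark cycle, then one i.p. injection (0.5 mL) of compound or vehicle (DMSO dissolved in RPMI 1640). Free access to chow for 24 h, then body weight recorded and behaviour observed. Weight data mean ± SEM, n=4.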
# [3] = biological target: Receptor tyrosine-protein kinase erbB-2 (Homo sapiens) (UniProt P04626); assay: Inhibition of HER2 phosphorylation in human SK-BR-3 cells after 2 hrs by Western blot analysis; format: cell-based
# Sequence of Receptor tyrosine-protein kinase erbB-2 (Homo sapiens) (P04626 whole entry): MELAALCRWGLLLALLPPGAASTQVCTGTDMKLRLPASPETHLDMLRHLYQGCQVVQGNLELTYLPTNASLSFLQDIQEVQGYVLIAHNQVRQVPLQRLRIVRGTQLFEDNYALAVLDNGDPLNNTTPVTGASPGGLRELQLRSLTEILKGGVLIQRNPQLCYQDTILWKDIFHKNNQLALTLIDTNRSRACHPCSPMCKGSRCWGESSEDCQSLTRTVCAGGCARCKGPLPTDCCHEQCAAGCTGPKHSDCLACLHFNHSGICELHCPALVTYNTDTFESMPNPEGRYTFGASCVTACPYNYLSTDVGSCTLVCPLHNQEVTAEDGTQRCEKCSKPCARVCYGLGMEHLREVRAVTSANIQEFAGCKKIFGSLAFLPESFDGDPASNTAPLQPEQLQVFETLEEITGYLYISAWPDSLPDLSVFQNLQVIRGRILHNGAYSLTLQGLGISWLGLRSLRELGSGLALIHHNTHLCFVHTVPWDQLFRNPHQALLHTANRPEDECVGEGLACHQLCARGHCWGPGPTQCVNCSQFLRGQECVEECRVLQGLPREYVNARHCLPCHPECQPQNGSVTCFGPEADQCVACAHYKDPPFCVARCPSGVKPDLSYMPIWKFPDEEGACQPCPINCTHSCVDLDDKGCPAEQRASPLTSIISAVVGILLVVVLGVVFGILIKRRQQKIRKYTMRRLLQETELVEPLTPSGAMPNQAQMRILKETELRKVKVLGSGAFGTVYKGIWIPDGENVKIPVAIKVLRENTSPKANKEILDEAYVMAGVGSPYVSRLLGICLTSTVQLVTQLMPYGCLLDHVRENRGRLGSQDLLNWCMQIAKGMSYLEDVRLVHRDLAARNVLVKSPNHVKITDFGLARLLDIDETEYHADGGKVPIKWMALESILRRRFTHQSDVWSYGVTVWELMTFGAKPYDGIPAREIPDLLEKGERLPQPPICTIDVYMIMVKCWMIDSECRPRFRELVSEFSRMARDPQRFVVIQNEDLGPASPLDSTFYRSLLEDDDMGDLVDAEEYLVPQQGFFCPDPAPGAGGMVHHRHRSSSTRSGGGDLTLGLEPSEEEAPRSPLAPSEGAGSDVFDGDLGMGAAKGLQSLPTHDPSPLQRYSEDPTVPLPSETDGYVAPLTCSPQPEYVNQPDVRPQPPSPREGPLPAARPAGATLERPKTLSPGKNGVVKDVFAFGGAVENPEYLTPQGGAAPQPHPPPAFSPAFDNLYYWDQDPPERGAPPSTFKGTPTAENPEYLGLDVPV
# How it was run: (§3)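 SK-Br3 cells treated for set times (6, 12 or 24 h; p-HER2 also at 2 h), trypsinized, and lysed in Tris pH 7.5/EDTA/NaCl/PMSF buffer. Equal protein resolved by SDS-PAGE (3-8% gel for HER2 forms, 4-12% gel for AKT/ERK). Blots blocked in 2.5% milk/TBS-T, primary antibody overnight at 4 °C, HRP secondary, chemiluminescence; β-actin reprobe as loading control. At least two independent experiments.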
# [4] = test system: SK-BR-3; assay: Cytotoxicity against human SKBR3 cells after 48 hrs by MTT assay; format: functional, cell-based; settings: SK-BR-3, 48 h; how it was run: as §1
# [5] = test system: SK-BR-3; assay: Cytotoxicity against human SKBR3 cells; format: functional, cell-based
# How it was run: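 SK-Br3 cells (McCoy's 5A, 10% FBS) in MTT assay: seeded at 5 or 7 x 10³ cells/well, attached overnight, exposed 48 h to a range of concentrations. MTT 3 h at 37 °C, formazan in DMSO, absorbance at 570 or 540 nm. IC50 as mean±SEM of two independent experiments in triplicate.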
# [6] = biological target: T1, FASN/HER2 (Homo sapiens) (UniProt P04626+P49327); assay: Inhibition of FASN/HER2 in human SK-BR-3 cells assessed as reduction in p-ERK1/2 levels after 6 hrs by Western blot analysis; format: cell-based; how it was run: as §3
# T1 sequence (P04626 whole entry, looked up): as the sequence (P04626 whole entry) above
# T1 sequence (P49327 whole entry, looked up): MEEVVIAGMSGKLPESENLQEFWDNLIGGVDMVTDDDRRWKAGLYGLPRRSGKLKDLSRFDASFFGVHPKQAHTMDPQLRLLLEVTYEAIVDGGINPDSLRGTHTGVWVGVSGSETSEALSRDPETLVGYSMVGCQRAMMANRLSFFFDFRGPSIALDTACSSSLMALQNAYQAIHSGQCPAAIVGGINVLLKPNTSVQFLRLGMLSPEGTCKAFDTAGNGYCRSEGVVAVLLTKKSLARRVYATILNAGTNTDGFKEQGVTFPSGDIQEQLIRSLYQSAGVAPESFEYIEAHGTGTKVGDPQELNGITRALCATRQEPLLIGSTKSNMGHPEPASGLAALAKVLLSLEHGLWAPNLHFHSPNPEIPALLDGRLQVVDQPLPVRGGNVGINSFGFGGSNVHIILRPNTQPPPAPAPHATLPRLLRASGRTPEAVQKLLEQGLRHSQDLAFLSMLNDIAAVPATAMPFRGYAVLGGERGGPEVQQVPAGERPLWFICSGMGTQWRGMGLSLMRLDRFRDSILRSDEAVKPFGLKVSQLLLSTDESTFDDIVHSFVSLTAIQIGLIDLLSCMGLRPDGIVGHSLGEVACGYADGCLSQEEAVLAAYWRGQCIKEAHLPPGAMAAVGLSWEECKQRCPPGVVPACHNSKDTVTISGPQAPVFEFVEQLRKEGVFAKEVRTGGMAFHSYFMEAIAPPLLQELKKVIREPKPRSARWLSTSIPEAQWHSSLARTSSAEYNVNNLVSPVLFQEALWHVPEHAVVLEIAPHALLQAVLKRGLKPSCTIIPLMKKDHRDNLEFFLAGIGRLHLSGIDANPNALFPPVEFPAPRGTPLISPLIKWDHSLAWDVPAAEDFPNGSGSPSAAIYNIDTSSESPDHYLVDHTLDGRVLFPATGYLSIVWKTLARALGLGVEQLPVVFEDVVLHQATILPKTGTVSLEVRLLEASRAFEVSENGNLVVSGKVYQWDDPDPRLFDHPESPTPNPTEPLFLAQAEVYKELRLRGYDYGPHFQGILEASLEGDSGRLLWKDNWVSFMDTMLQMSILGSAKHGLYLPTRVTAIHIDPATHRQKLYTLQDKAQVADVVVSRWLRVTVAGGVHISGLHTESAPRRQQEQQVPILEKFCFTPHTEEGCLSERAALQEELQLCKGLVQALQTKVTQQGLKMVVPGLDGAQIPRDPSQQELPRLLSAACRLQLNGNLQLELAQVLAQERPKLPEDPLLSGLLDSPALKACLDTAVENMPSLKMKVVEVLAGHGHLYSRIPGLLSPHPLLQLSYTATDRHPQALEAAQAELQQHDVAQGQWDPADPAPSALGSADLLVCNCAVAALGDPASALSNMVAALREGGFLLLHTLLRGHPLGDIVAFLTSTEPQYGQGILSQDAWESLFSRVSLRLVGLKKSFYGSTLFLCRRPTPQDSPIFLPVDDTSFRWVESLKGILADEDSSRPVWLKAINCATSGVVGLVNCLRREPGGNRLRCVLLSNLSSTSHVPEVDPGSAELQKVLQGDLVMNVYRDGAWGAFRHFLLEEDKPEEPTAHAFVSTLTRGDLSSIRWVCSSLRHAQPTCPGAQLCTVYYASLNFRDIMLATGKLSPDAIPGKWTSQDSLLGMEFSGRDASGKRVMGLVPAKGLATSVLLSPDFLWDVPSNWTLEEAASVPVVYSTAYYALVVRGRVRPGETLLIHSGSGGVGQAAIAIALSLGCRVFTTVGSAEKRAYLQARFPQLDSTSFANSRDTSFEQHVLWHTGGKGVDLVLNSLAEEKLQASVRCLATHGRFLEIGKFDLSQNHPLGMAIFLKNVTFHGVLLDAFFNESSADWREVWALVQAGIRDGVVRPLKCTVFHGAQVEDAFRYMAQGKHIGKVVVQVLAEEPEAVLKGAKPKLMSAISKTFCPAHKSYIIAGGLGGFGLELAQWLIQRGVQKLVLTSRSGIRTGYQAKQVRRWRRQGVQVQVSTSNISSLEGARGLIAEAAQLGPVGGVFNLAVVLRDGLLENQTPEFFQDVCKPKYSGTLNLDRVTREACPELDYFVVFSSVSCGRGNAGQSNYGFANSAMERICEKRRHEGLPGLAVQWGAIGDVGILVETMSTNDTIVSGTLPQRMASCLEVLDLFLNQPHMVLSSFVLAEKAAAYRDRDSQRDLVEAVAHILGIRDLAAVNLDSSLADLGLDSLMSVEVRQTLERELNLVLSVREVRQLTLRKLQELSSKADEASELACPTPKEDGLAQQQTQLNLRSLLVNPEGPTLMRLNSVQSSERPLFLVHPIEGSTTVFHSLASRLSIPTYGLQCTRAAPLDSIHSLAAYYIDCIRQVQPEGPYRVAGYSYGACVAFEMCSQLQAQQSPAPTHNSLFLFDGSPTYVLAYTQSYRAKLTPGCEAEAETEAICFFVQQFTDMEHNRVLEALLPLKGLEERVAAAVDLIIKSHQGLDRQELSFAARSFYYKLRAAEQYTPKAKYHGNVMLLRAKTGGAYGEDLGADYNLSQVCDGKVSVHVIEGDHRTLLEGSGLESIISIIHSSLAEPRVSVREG
# [7] = Selectivity ratio of IC50 for human HMEpC cells to IC50 for human SKBR3 cells; format: ADME, cell-based, SK-BR-3; settings: HMEpC cells (normal) versus SKBR3 cells, read-out: Ratio IC50
# [8] = Antiproliferative activity against human HMEpC cells; format: cell-based; how it was run: as §1
# [9] = test system: SK-BR-3; assay: Effect on total HER protein levels in human SKBR3 cells up to 24 hrs; format: functional, cell-based; how it was run: as §3
# [10] = biological target: Carnitine O-palmitoyltransferase 1, liver isoform (Rattus norvegicus, UniProt P32198); assay: Stimulation of rat CPT1A expressed in Pichia pastoris mitochondrial using [3H]carnitine after 3 mins by forward exchange method; format: ADME; settings: 0.05 h
# How it was run: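 Mitochondria isolated from GS115 Pichia pastoris expressing rat CPT1A, used in a forward exchange assay with 200 µM inhibitor, 2 mM L-[³H]carnitine, 80 µM palmitoyl-CoA, 20 mM HEPES pH 7.0, 1% fatty-acid-free albumin and 40-75 mM KCl. Incubated 3 min at 30 °C, stopped with perchloric acid, butanol-extracted [³H]palmitoylcarnitine counted. Mean±SEM of at least three independent mitochondrial preparations.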
# [11] = biological target: T1, FASN/HER2 (Homo sapiens); assay: Inhibition of FASN/HER2 in human SK-BR-3 cells assessed as reduction in p-AKT levels after 6 hrs by Western blot analysis; format: cell-based; how it was run: as §3
# [12] = test system: BT-20; assay: Cytotoxicity against human BT20 cells; format: functional, cell-based; how it was run: as §1
# [13] = test system: Mus musculus; assay: Toxicity against C57BL/6J mouse assessed as change in food intake at 30 to 75 mg/kg, ip administered as single dose measured after 24 hrs; format: organism-based; design: dose 30-75 mg/kg, route intraperitoneal; settings: in vivo; how it was run: as §2
# [14] = test system: Bel-7402; assay: Cytotoxicity against human Bel7402 cells; format: functional, cell-based; how it was run: as §1
# [15] = test system: NCI-H460; assay: Cytotoxicity against human H460 cells; format: functional, cell-based; how it was run: as §1
# [16] = test system: SK-HEP1; assay: Cytotoxicity against human SKHEP1 cells; format: functional, cell-based; how it was run: as §1
# [17] = test system: SK-BR-3; assay: Effect on total ERK1/2 protein levels in human SKBR3 cells up to 24 hrs; format: functional, cell-based; how it was run: as §3
# [18] = test system: Mus musculus; assay: Toxicity against C57BL/6J mouse assessed as distress at 30 to 75 mg/kg, ip administered as single dose measured after 24 hrs; format: organism-based; design: dose 30-75 mg/kg, route intraperitoneal; settings: in vivo; how it was run: as §2
# [19] = biological target: Receptor tyrosine-protein kinase erbB-2 (Homo sapiens) (UniProt P04626); assay: Inhibition of HER2 phosphorylation in human SK-BR-3 cells after 6 hrs by Western blot analysis; format: cell-based
# How it was run: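 SK-Br3 cells treated for 6, 12 or 24 h, harvested with trypsin-EDTA, lysed in Tris-HCl pH 7.5/EDTA/NaCl/PMSF buffer at 4 °C. Equal protein run on 3-8% SDS-PAGE and transferred to nitrocellulose. Membranes probed overnight at 4 °C with anti-phospho-HER2 mouse monoclonal, then peroxidase secondary and chemiluminescence. Re-probed for β-actin as loading control. Gels are representative of at least two independent experiments.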
# [20] = test system: A-431; assay: Cytotoxicity against human A431 cells; format: functional, cell-based; how it was run: as §1
# [21] = Antiproliferative activity against human HL7702 cells; format: cell-based; settings: L02; how it was run: as §1
# [22] = test system: Mus musculus; assay: Toxicity against C57BL/6J mouse assessed as altered behaviour at 30 to 75 mg/kg, ip administered as single dose measured after 24 hrs; format: organism-based; design: dose 30-75 mg/kg, route intraperitoneal; settings: in vivo; how it was run: as §2
# [23] = test system: Mus musculus; assay: Toxicity against C57BL/6J mouse assessed as signs of suffering at 30 to 75 mg/kg, ip administered as single dose measured after 24 hrs; format: organism-based; design: dose 30-75 mg/kg, route intraperitoneal; settings: in vivo; how it was run: as §2
# [24] = test system: SK-BR-3; assay: Induction of apoptosis in human SKBR3 cells assessed as cleavage of PARP by Western blot analysis; format: functional, cell-based; settings: TDE = time-dependent effect
# How it was run: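 SK-Br3 cells treated for up to 48 h, then immunoblotted for PARP on a 4-12% SDS gel. Intact PARP at 116 kDa, cleavage fragment at 89 kDa. Chemiluminescent detection with β-actin reprobe as loading control. At least two independent experiments.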
# [25] = biological target: Fatty acid synthase (Homo sapiens) (UniProt P49327); assay: Inhibition of FASN in human SK-BR-3 cells assessed as oxidation of NADPH at 4 uM after 24 hrs by Spectrophotometric analysis relative to control; format: cell-based
# Sequence of Fatty acid synthase (Homo sapiens) (P49327 whole entry, looked up): as above
# [26] = biological target: Receptor tyrosine-protein kinase erbB-2 (Homo sapiens) (UniProt P04626); assay: Inhibition of HER2 signaling in human SK-BR-3 cells up to 24 hrs; format: cell-based; how it was run: as §3
# [27] = test system: AU565; assay: Cytotoxicity against human AU565 cells; format: functional, cell-based; how it was run: as §1
# [28] = test system: SK-OV-3; assay: Cytotoxicity against human SKOV3 cells; format: functional, cell-based; how it was run: as §1
# [29] = Cytotoxicity against human HCC827 cells; format: functional, cell-based; how it was run: as §1
# [30] = test system: SK-BR-3; assay: Effect on total HER2 protein levels in human SKBR3 cells up to 6 hrs by ELISA; format: functional, cell-based
# [31] = test system: A549; assay: Cytotoxicity against human A549 cells; format: functional, cell-based; how it was run: as §1
# [32] = test system: HCT-116; assay: Cytotoxicity against human HCT116 cells; format: functional, cell-based; how it was run: as §1
# [33] = test system: SK-BR-3; assay: Effect on total HER2 protein levels in human SKBR3 cells up to 6 hrs by Western blot analysis; format: functional, cell-based; how it was run: as §3
# [34] = test system: SK-BR-3; assay: Effect on total AKT protein levels in human SKBR3 cells up to 24 hrs; format: functional, cell-based; how it was run: as §3
# [35] = Selectivity ratio of IC50 for human HL7702 cells to IC50 for human SKBR3 cells; format: ADME, cell-based; settings: HL7702 cells (normal) versus SKBR3 cells, read-out: Ratio IC50
# [36] = test system: PANC-1; assay: Cytotoxicity against human PANC1 cells; format: functional, cell-based; how it was run: as §1
# [37] = test system: SK-BR-3; assay: Cytotoxicity against human SKBR3 cells transfected with FASN specific siRNA assessed as cell death up to 10 uM by MTT assay; format: functional, cell-based
# How it was run: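 SK-Br3 cells transfected with a pool of three FASN-specific siRNAs (72 h), run alongside control-transfected cells. MTT viability read after 24 h compound exposure instead of 48 h. Knockdown checked by FASN immunoblot with β-actin. Mean±SEM of three experiments in duplicate; Student's t-test against the same concentration in control-transfected cells.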
# [38] = test system: MDA-MB-231; assay: Cytotoxicity against human MDA-MB-231 cells; format: functional, cell-based; how it was run: as §1
# [39] = test system: MCF7; assay: Cytotoxicity against human MCF7 cells; format: functional, cell-based; how it was run: as §1
# [40] = test system: ZR-75-1; assay: Cytotoxicity against human ZR-75-1 cells; format: functional, cell-based; how it was run: as §1
# [41] = test system: Mus musculus; assay: Toxicity against C57BL/6J mouse assessed as signs of suffering at 30 mg/kg, ip administered as single dose measured after 24 hrs; format: organism-based; design: dose 30 mg/kg, route intraperitoneal; settings: in vivo; how it was run: as §2
# [42] = test system: Mus musculus; assay: Toxicity against C57BL/6J mouse assessed as weight loss at 30 mg/kg, ip administered as single dose measured after 24 hrs; format: organism-based; design: dose 30 mg/kg, route intraperitoneal; settings: in vivo; how it was run: as §2
smiles,measurement,setting,value
O=C(Oc1ccc(-c2ccc(OC(=O)c3cc(O)c(O)c(O)c3)cc2)cc1)c1cc(O)c(O)c(O)c1,IC50,[1],70 µM
same,Activity,[2],Non-toxic
same,inhibition,[3],Active
same,IC50,[4],4 µM
same,IC50,[5],4 µM
same,inhibition,[6],Active
same,selectivity ratio,[7],8
same,IC50,[8],31 µM
same,Activity,[9],inactive
same,Activity,[10],Non-toxic
same,inhibition,[11],Active
same,IC50,[12],17 µM
same,Activity,[13],Non-toxic
same,IC50,[14],40 µM
same,IC50,[15],9 µM
same,IC50,[16],56 µM
same,Activity,[17],inactive
same,Activity,[18],Non-toxic
same,inhibition,[19],Active
same,IC50,[20],1.4 µM
same,IC50,[21],41 µM
same,Activity,[22],Non-toxic
same,Activity,[23],Non-toxic
same,Activity,[24],tde
same,inhibition,[25],90%
same,inhibition,[26],Active
same,IC50,[27],24 µM
same,IC50,[28],5 µM
same,IC50,[29],14 µM
same,Activity,[30],inactive
same,IC50,[31],17 µM
same,IC50,[32],4 µM
same,Activity,[33],inactive
same,Activity,[34],inactive
same,selectivity ratio,[35],10
same,IC50,[36],2.1 µM
same,Activity,[37],inactive
same,IC50,[38],5 µM
same,IC50,[39],3.8 µM
same,IC50,[40],1.9 µM
C=C1C(=O)O[C@H](CCCCCCCC)[C@H]1C(=O)O (relative stereo),Activity,[41],Toxic
same,Activity,[42],21%
